The record followed here is ChEMBL document CHEMBL1255354, “Methicillin-resistant Staphylococcus saprophyticus isolates carrying staphylococcal cassette chromosome mec have emerged in urogenital tract infections” (2008).

Experiment [1] relates to Staphylococcus saprophyticus. The experiment can be described thus: Antibacterial activity against methicillin-resistant mecA-positive Staphylococcus saprophyticus isolate TSU47 isolated from genitourinary tracts of acute cystitis patient after 24 hrs at 35 degC by agar dilution method. In kind it is functional. The settings on record: isolate TSU47, Urine. In a few lines:
(§1)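 MICs by agar dilution per CLSI M7-A6 on Mueller-Hinton agar, plates incubated 35°C for 24 h. Isolates identified as S. saprophyticus by Gram stain, catalase, coagulase, DNase, egg yolk mannitol salt agar growth, novobiocin susceptibility and ID 32 API Staph; mecA detected by dot-blot hybridization.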

In experiment [2] the test system is Staphylococcus saprophyticus. The experiment can be described thus: Antibacterial activity against methicillin-resistant mecA-positive Staphylococcus saprophyticus isolates isolated from genitourinary tracts of acute cystitis patient after 24 hrs at 35 degC by agar dilution method. The following applies: Urine. In kind it is functional. In a few lines:
as §1

Experiment [3] has as its system Staphylococcus saprophyticus. The experiment can be described thus: Antibacterial activity against methicillin-resistant mecA-positive Staphylococcus saprophyticus isolate TSU28 isolated from genitourinary tracts of acute cystitis patient after 24 hrs at 35 degC by agar dilution method. It is filed as functional. The following applies: isolate TSU28, Urine. The procedure, abridged: as §1
On the technique in general: Agar dilution tests growth on a series of plates holding different concentrations.

The test system of experiment [4] is Staphylococcus saprophyticus. Put plainly: Antibacterial activity against methicillin-resistant mecA-positive Staphylococcus saprophyticus isolate TSU57 isolated from genitourinary tracts of acute cystitis patient after 24 hrs at 35 degC by agar dilution method. In kind it is functional. The following applies: isolate TSU57, Urine. In a few lines: as §1
Experiment [5] has as its system Staphylococcus saprophyticus. The experiment can be described thus: Antibacterial activity against methicillin-resistant mecA-positive Staphylococcus saprophyticus isolate TSU67 isolated from genitourinary tracts of acute cystitis patient after 24 hrs at 35 degC by agar dilution method. In kind it is functional. The following applies: isolate TSU67, Urine. In a few lines: as §1

For experiment [6], the system named is Staphylococcus saprophyticus. The experiment can be described thus: Antibacterial activity against methicillin-resistant mecA-positive Staphylococcus saprophyticus isolate TSU69 isolated from genitourinary tracts of acute cystitis patient after 24 hrs at 35 degC by agar dilution method. In kind it is functional. The settings on record: isolate TSU69, Urine. The procedure, abridged:
as §1

Experiment [7] concerns Staphylococcus saprophyticus. Put plainly: Antibacterial activity against methicillin-resistant mecA-positive Staphylococcus saprophyticus isolate TSU90 isolated from genitourinary tracts of acute cystitis patient after 24 hrs at 35 degC by agar dilution method. It is filed as functional. The settings on record: isolate TSU90, Urine. In a few lines:
as §1

Experiment [8] relates to Staphylococcus saprophyticus. Put plainly: Antibacterial activity against methicillin-resistant mecA-positive Staphylococcus saprophyticus isolate TSU18 isolated from genitourinary tracts of acute cystitis patient after 24 hrs at 35 degC by agar dilution method. The following applies: isolate TSU18, Urine. It is filed as functional. The procedure, abridged:
as §1

The test system of experiment [9] is Staphylococcus saprophyticus. The experiment can be described thus: Antibacterial activity against methicillin-resistant mecA-positive Staphylococcus saprophyticus isolate TSU33 after 24 hrs at 35 degC by agar dilution method. The following applies: isolate TSU33, 24 h.

Values after ≈ are worked out from the molar mass of the structure shown.

For the compound `CC1(C)S[C@@H]2[C@H](NC(=O)[C@H](N)c3ccccc3)C(=O)N2[C@H]1C(=O)O` [AMPICILLIN], the lowest concentration to inhibit growth in experiment [1] (MIC) was 4 µg/mL (≈ 11.4 µM). For the same compound, in experiment [2], the MIC50 (usually the lowest concentration that inhibits either 50% of growth or 50% of the strains tested, depending on the study) was found to be 0.25 µg/mL (≈ 0.715 µM) and the MIC90 (as a rule, the lowest concentration that inhibits either 90% of growth or 90% of the strains tested, depending on the study) was determined as 1 µg/mL (≈ 2.86 µM).
Regarding `NCC[C@H](O)C(=O)N[C@@H]1C[C@H](N)[C@@H](O[C@H]2O[C@H](CN)CC[C@H]2N)[C@H](O)[C@H]1O[C@H]1O[C@H](CO)[C@@H](O)[C@H](N)[C@H]1O` [ARBEKACIN], the MIC in [3], in [1], in [4], in experiment [5], in experiment [6] and in experiment [7] was no more than 0.06 µg/mL throughout. Also, the MIC in experiment [8] and in experiment [9] was no more than 0.06 µg/mL each time. Further, the MIC50 in experiment [2] is no more than 0.06 µg/mL. The same compound registered an MIC90 in experiment [2] of no more than 0.06 µg/mL.
As for `Cc1nnc(SCC2=C(C(=O)O)N3C(=O)[C@@H](NC(=O)Cn4cnnn4)[C@H]3SC2)s1` [CEFAZOLIN], the MIC – broadly, the smallest concentration in the dilution series that meets the test's criterion for growth inhibition – is 32 µg/mL (≈ 70.4 µM) in [3]; 4 µg/mL (≈ 8.8 µM) in [1]; 16 µg/mL (≈ 35.2 µM) in experiment [4]; 128 µg/mL (≈ 282 µM) in experiment [5]; 128 µg/mL (≈ 282 µM) in experiment [6]; 64 µg/mL (≈ 141 µM) in experiment [7]. Besides, the MIC in [8] was 16 µg/mL (≈ 35.2 µM); in [9], 1 µg/mL (≈ 2.2 µM). Further, in experiment [2], the MIC50 was determined as 1 µg/mL (≈ 2.2 µM). Also, in [2], the MIC90 was 2 µg/mL (≈ 4.4 µM).
In the case of `CO[C@@]1(NC(=O)Cc2cccs2)C(=O)N2C(C(=O)O)=C(COC(N)=O)CS[C@@H]21` [CEFOXITIN], the minimum inhibitory concentration (MIC) in experiment [3] is 16 µg/mL (≈ 37.4 µM); in [1], 8 µg/mL (≈ 18.7 µM); in experiment [4], 16 µg/mL (≈ 37.4 µM); in experiment [5], 32 µg/mL (≈ 74.9 µM); in [6] it was 32 µg/mL (≈ 74.9 µM); in experiment [7], 16 µg/mL (≈ 37.4 µM). The MIC in [8] turned out to be 16 µg/mL (≈ 37.4 µM); in [9] it was 8 µg/mL (≈ 18.7 µM). In [2], this compound gave an MIC50 of 2 µg/mL (≈ 4.68 µM). Further, in experiment [2], the MIC90 was found to be 2 µg/mL (≈ 4.68 µM).
Turning to `CC[C@H]1OC(=O)[C@H](C)[C@@H](O[C@H]2C[C@@](C)(OC)[C@@H](O)[C@H](C)O2)[C@H](C)[C@@H](O[C@@H]2O[C@H](C)C[C@H](N(C)C)[C@H]2O)[C@](C)(OC)C[C@@H](C)C(=O)[C@H](C)[C@@H](O)[C@]1(C)O` [CLARITHROMYCIN], the MIC is 32 µg/mL (≈ 42.8 µM) in [3]; 16 µg/mL (≈ 21.4 µM) in experiment [1]; 16 µg/mL (≈ 21.4 µM) in [4]; 0.125 µg/mL (≈ 0.167 µM) in experiment [5]; 0.125 µg/mL (≈ 0.167 µM) in [6]; 16 µg/mL (≈ 21.4 µM) in experiment [7]. Besides, the MIC in experiment [8] and in experiment [9] was 16 µg/mL (≈ 21.4 µM) each time. Further, in [2], the MIC50 is no more than 0.06 µg/mL. Also, the MIC90 in [2] is 1 µg/mL (≈ 1.34 µM).
Consider `CC[C@H]1OC(=O)[C@H](C)[C@@H](O[C@H]2C[C@@](C)(OC)[C@@H](O)[C@H](C)O2)[C@H](C)[C@@H](O[C@@H]2O[C@H](C)C[C@H](N(C)C)[C@H]2O)[C@](C)(O)C[C@@H](C)C(=O)[C@H](C)[C@@H](O)[C@]1(C)O` [ERYTHROMYCIN], for which the minimum inhibitory concentration (MIC) in experiment [3] was found to be 128 µg/mL (≈ 174 µM); in experiment [1], 64 µg/mL (≈ 87.2 µM); in experiment [4] it was 64 µg/mL (≈ 87.2 µM); in [5], 0.25 µg/mL (≈ 0.341 µM); in [6], 0.25 µg/mL (≈ 0.341 µM); in [7], 64 µg/mL (≈ 87.2 µM). Further, the MIC in experiment [8] and in experiment [9] was 64 µg/mL (≈ 87.2 µM) throughout. Moreover, the MIC50 in experiment [2] was determined as 0.125 µg/mL (≈ 0.17 µM). In experiment [2], this compound displayed an MIC90 of 2 µg/mL (≈ 2.73 µM).
On to `C[C@@H]1O[C@@H]1P(=O)(O)O` [FOSFOMYCIN], for which the minimal inhibitory concentration (MIC) was no less than 512 µg/mL in experiment [3]; 128 µg/mL (≈ 927 µM) in experiment [1]; 128 µg/mL (≈ 927 µM) in experiment [4]; 256 µg/mL (≈ 1850 µM) in experiment [5]; no less than 512 µg/mL in experiment [6]; no less than 512 µg/mL in [7]. For the same compound, the MIC in experiment [8] is 64 µg/mL (≈ 464 µM); in experiment [9] it was 128 µg/mL (≈ 927 µM). For the same compound, the MIC50 in experiment [2] was 128 µg/mL (≈ 927 µM). The MIC90 in experiment [2] is no less than 512 µg/mL.
As to `C[C@@H](O)[C@H]1C(=O)N2C(C(=O)O)=C(SCCNC=N)C[C@H]12` [IMIPENEM ANHYDROUS], the MIC in [3], in experiment [1], in experiment [4], in [5], in [6] and in [7] was 0.125 µg/mL (≈ 0.418 µM) in each case. Also, the minimal inhibitory concentration (MIC) in experiment [8] and in [9] was no more than 0.06 µg/mL in each case. Further, the MIC50 in experiment [2] was no more than 0.06 µg/mL. The compound further returned an MIC90 in experiment [2] of no more than 0.06 µg/mL.
Take `NC[C@H]1O[C@H](O[C@H]2[C@H](O)[C@@H](O[C@H]3O[C@H](CO)[C@@H](O)[C@H](N)[C@H]3O)[C@H](N)C[C@@H]2N)[C@H](O)[C@@H](O)[C@@H]1O` [KANAMYCIN]: the MIC in [3] was found to be 0.25 µg/mL (≈ 0.516 µM); in [1] it was 0.25 µg/mL (≈ 0.516 µM); in experiment [4] it was 0.25 µg/mL (≈ 0.516 µM); in experiment [5] it was 0.25 µg/mL (≈ 0.516 µM); in [6] it was 0.5 µg/mL (≈ 1.03 µM); in [7] it was 0.5 µg/mL (≈ 1.03 µM). The minimum inhibitory concentration (MIC) in experiment [8] and in [9] was 0.25 µg/mL (≈ 0.516 µM) each time. In addition, the MIC50 in experiment [2] was 0.25 µg/mL (≈ 0.516 µM). This compound also displayed an MIC90 in [2] of 0.5 µg/mL (≈ 1.03 µM).
Turning to `CC1COc2c(N3CCN(C)CC3)c(F)cc3c(=O)c(C(=O)O)cn1c23` (stereo unspecified) [OFLOXACIN], the MIC in experiment [5] and in [6] was 1 µg/mL (≈ 2.77 µM) throughout. Moreover, in [2], the MIC90 amounted to 1 µg/mL (≈ 2.77 µM).
Regarding `Cc1onc(-c2ccccc2)c1C(=O)N[C@@H]1C(=O)N2[C@@H]1SC(C)(C)[C@@H]2C(=O)O` [OXACILLIN], the minimum inhibitory concentration (MIC) in [3] was 256 µg/mL (≈ 638 µM); in experiment [1] it was 64 µg/mL (≈ 159 µM); in experiment [4], 128 µg/mL (≈ 319 µM); in experiment [5], 256 µg/mL (≈ 638 µM); in experiment [6], 128 µg/mL (≈ 319 µM); in [7], 128 µg/mL (≈ 319 µM). The MIC in experiment [8] and in experiment [9] was 128 µg/mL (≈ 319 µM) in each case. In addition, in [2], the MIC50 came to 0.5 µg/mL (≈ 1.25 µM). The same compound had an MIC90 in experiment [2] of 1 µg/mL (≈ 2.49 µM).
For the compound `CN[C@H](CC(C)C)C(=O)N[C@H]1C(=O)N[C@@H](CC(N)=O)C(=O)N[C@H]2C(=O)N[C@H]3C(=O)N[C@H](C(=O)N[C@H](C(=O)O)c4cc(O)cc(O)c4-c4cc3ccc4O)[C@H](O)c3ccc(c(Cl)c3)Oc3cc2cc(c3O[C@@H]2O[C@H](CO)[C@@H](O)[C@H](O)[C@H]2O[C@H]2C[C@](C)(N)[C@H](O)[C@H](C)O2)Oc2ccc(cc2Cl)[C@H]1O` [VANCOMYCIN], the minimum inhibitory concentration (MIC) is 1 µg/mL (≈ 0.69 µM) in experiment [3]; 1 µg/mL (≈ 0.69 µM) in experiment [1]; 0.5 µg/mL (≈ 0.345 µM) in [4]; 1 µg/mL (≈ 0.69 µM) in experiment [5]; 1 µg/mL (≈ 0.69 µM) in experiment [6]; 1 µg/mL (≈ 0.69 µM) in [7]. In addition, the minimum inhibitory concentration (MIC) in [8] and in experiment [9] was 0.5 µg/mL (≈ 0.345 µM) in each case. Besides, the MIC50 in experiment [2] came to 0.5 µg/mL (≈ 0.345 µM). The MIC90 in experiment [2] came to 1 µg/mL (≈ 0.69 µM).
